Thrombin inh: human alpha-thrombin inhibitors, primary screen, counter-screen for coagulation protease inhibitor project, biochemical, 1536-well, fluorogenic AMC substrate; Boc-VPR-AMC fluorogenic substrate cleavage; 220,000 compounds, 0.26% hits; AID 1046, 2008; Prothrombin (Homo sapiens), P00734; inhibition, % at 5 µM;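 active means inhibition at or above 40%; inactive means inhibition below 40%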;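 further: 0% = enzyme with no compound and 100% = wells without enzyme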
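Assay system: human alpha-thrombin enzyme. Reagent: Boc-VPR-AMC substrate, 15 µM final. Compound dosing: one concentration per compound, 5 µM, with 0.2% DMSO. Incubation: room-temperature reaction. Technique: AMC fluorescence, 355/460 nm. Measure: % inhibition relative to enzyme controls and enzyme-free blanks.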
FXIa inh: human FXIa protease inhibitors, primary screen, biochemical, 1536-well | Coagulation factor XI (Homo sapiens), P03951 | AID 798, 2007 | 220,000 compounds, 0.14% hits | purified FXIa, Boc-Glu-Ala-Arg-AMC fluorogenic substrate | inhibition, % at 5 µM;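 active means inhibition of at least 40%; inactive means inhibition below 40%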;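 further: fluorescence of freed AMC excited at 355 nm; 0% = enzyme without compound and 100% = no enzyme blank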
Rce1 inh: yeast Rce1p protease inhibitors, primary screen, biochemical, fluorescence, cell-free homogeneous | CAAX prenyl protease 2 (Saccharomyces cerevisiae (strain ATCC 204508 / S288c)), Q03530 | yeast membranes, quenched prenylated peptide cleavage fluorescence | calls only | 290,000 compounds, 0.27% hits;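 active means fall in fluorescence gain of 50% or more versus controls, with final raw signal at or below 3038400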;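 further: plate controls were neutral control wells for no effect and wells lacking membranes for full effect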
Target sequence (Q03530 whole entry, looked up): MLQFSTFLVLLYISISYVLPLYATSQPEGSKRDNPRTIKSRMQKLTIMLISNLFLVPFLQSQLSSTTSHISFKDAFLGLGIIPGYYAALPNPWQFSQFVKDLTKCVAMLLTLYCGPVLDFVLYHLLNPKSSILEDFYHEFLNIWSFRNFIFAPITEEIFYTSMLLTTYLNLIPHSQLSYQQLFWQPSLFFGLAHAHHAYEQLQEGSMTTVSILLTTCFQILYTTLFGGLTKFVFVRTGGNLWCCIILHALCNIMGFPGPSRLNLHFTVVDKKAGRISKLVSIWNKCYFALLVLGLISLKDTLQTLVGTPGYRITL
FXIIa inh: human FXIIa protease inhibitors, primary screen, biochemical, 1536-well. Coagulation factor XII (Homo sapiens), P00748. purified FXIIa, Boc-QGR-AMC fluorogenic substrate, 2 h. inhibition, % at 5 µM. 220,000 compounds, 0.3% hits; in the data active means inhibition above about 40%;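 further: 0% = enzyme with no compound and 100% = blank without enzyme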
CTSL1 counter: Fasciola hepatica cathepsin L1 inhibitors, primary screen, counter-screen for PFM18AAP inhibitor project, biochemical, QFRET, fluorogenic peptide substrate | recombinant F. hepatica cathepsin L1, Z-Leu-Arg-MCA fluorescence | inhibition, % at 5.96 µM | 300,000 compounds, 0.49% hits;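 active means inhibition above the mean of all tested compounds plus 3 SD, set per screening campaign, cut at about 17% in these data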;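 further: 0% = plate median of test compound wells and 100% = 1 µM Z-Phe-Ala-diazomethylketone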
KLK5 inh: human KLK5 protease inhibitors, primary screen, biochemical, 1536-well; 210,000 compounds, 0.59% hits; recombinant hK5, fluorogenic AMC substrate cleavage; inhibition, % at 5 µM; Kallikrein-5 (Homo sapiens), Q9Y337;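 active means inhibition of 40% or more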;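 further: 0% = enzyme controls without compound and 100% = no-enzyme blanks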
Target sequence (Q9Y337 67-293 limits assumed): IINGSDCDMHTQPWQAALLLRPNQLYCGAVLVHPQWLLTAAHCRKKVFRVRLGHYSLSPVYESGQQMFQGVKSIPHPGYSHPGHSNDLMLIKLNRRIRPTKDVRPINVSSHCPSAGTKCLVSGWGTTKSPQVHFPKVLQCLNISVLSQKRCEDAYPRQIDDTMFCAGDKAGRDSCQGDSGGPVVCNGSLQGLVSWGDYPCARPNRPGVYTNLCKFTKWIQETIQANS
Numbers without * were called inactive; i = inactive; x = no result given; + = active, no number. The list is not random: actives were taken first. Their share in the collection is about 1.4%.

SMILES | Thrombin inh | FXIa inh | Rce1 inh | FXIIa inh | CTSL1 counter | KLK5 inh
O=C1C(Cl)=C(N2CCCCCC2)C(=O)N1c1ccccc1 | -5 | 5 | i | 12 | 19* | -21
CC12CCC(c3c(C(=O)O)nn(-c4ccc(F)cc4)c31)C2(C)C (stereo unspecified) | 5 | 5 | i | 22 | 0 | -4
CCN(CC(=O)NC(C)(C)C)C(=O)COc1c(Cl)cc(Cl)c2ccc(C)nc12 | 1 | -2 | i | 5 | 6 | -19
CCOC(=O)CNC(=O)C1CCC(CNS(=O)(=O)c2cccc3nsnc23)CC1 (stereo unspecified) | x | x | i | x | 0 | x
CCOC(=O)c1cc(C)[nH]c(=O)c1C#N | -23 | -14 | + | -27 | -16 | -16
COc1ccc(S(=O)(=O)NCC2CCCO2)cc1NC(=O)c1ccccc1F (stereo unspecified) | x | x | + | x | -6 | x
C=CCNc1nc(NC(C)(C)CO)nc(OC)n1 | 0 | 46* | x | 30 | -1 | -9
CCc1ccc(NC(=O)COC(=O)CCc2nc3cc(S(=O)(=O)N(CC)CC)ccc3n2C)cc1 | 39 | 12 | i | 6 | -8 | 58*
CN(Cc1ccco1)C(=O)c1ccc(CNS(=O)(=O)c2ccc3c(c2)C(C)(C)C(=O)N3C)cc1 | x | x | i | x | 0 | x
c1coc(-c2ccnc3ncnn23)c1 | -8 | -4 | + | 1 | -1 | -14
COc1ccc(CN2C(=O)c3ccccc3C2C(=O)NCCc2ccccc2)c(OC)c1 (stereo unspecified) | -17 | -6 | i | 4 | 1 | -2
CCOC(=O)C1CCCN(S(=O)(=O)c2cc3[nH]c(=O)c(=O)[nH]c3cc2C)C1 (stereo unspecified) | x | x | + | x | 3 | x
CCOc1ccccc1CNC(=O)c1cc2occc2n1C | 3 | 20 | + | 26 | -1 | 2
O=C1C(Nc2ccccc2)=C(N2CCCCC2)C(=O)c2ccccc21 | 2 | -8 | i | -8 | 50* | -13
C/C(CC(=O)Nc1ccc(Cl)c(Cl)c1)=N\NC(N)=S | 2 | 2 | i | 10 | 30* | -11
CN(/N=C/c1ccc2c(c1)OCO2)c1nc(N2CCOCC2)nc(N2CCOCC2)n1 | -11 | 1 | i | 100* | -3 | -3
O=C(NNCc1ccc(O)cc1)c1ccccc1Cl | x | x | i | x | -1 | x
CCOc1ccccc1CNC(=O)c1cc2oc3ccccc3c2n1C | 5 | 5 | i | 19 | 1 | 2
COc1ccc(CNC(=O)C2CCC(=O)N(CCCN3CCCC3=O)C2)c(OC)c1 (stereo unspecified) | x | x | i | x | 2 | x
CCC(=O)n1nc(-c2ccc(OC)cc2)nc1NCc1cccs1 | 89* | 1 | i | 7 | x | -5
O=C(CNC(=O)c1ccco1)Nc1ccncc1 | x | x | i | x | 1 | x
CC(Oc1ccccc1F)C(=O)NNC(=O)CCNC(=O)c1ccccc1Cl (stereo unspecified) | x | x | i | x | -7 | x
COC(=O)CN(C#N)c1nc(OC)nc(N(C)C)n1 | 0 | 11 | x | 6 | 40* | -20
Cn1c(=O)c2c(nc(SCCN3CCOCC3)n2Cc2ccccc2Cl)n(C)c1=O | 1 | 3 | i | 19 | 1 | -3
COc1cccc(C(=O)Nc2sc3c(c2C#N)CCN(C(C)=O)C3)c1 | 4 | 30 | i | 26 | 1 | 42*
SMILES | Thrombin inh | FXIa inh | Rce1 inh | FXIIa inh | CTSL1 counter | KLK5 inh
CCCCN(CC)CCNC(=O)c1cc2c(=O)n(C)c3ccccc3c2s1 | x | x | i | x | 3 | x
CCOC(=O)C(Cc1ccc(Cl)cc1Cl)c1ccno1 (stereo unspecified) | -1 | -3 | i | 3 | 11 | -9
Clc1cccc2sc(N3CCCC3)nc12 | 12 | 8 | i | 10 | -3 | 109*
CN(C)N=Nc1ccc(S(N)(=O)=O)cc1 | -17 | -5 | i | 2 | 1 | -3
COc1ccccc1NS(=O)(=O)c1ccc(Cl)c(NC(=O)C(C)N2C(=O)c3ccccc3C2=O)c1 (stereo unspecified) | -8 | 2 | i | 8 | 25* | -13
CCN(Cc1ccccc1)C(=O)CSc1ccccc1C(=O)O | -5 | -2 | i | 4 | 9 | 2
Cc1cccc(NC(=S)NC23CN4CN(CN(C4)C2)C3)c1C | 39 | 4 | i | 21 | 7 | 6
C#CCOCCOCCOCCNc1nc(N2CCN(C(=O)Cn3cc(CC(C)O)nn3)CC2)nc(N2CCN(C(=O)[C@H](C)n3cc(CCCN=C(N)N)nn3)CC2)n1 (stereo partly specified) | 40* | 3 | i | 9 | -4 | -7
CC(C)(CO)N=Cc1c(O)[nH]c2ccccc12 | 1 | 4 | i | 17 | 1 | 48*
CCOC(=O)c1cnn(-c2ncnc3sc4c(c23)CCC4)c1N | 49* | 14 | i | 22 | 2 | 34
CCn1cc(C(=O)NCc2cccnc2)c(=O)c2cc(F)c(N3CCN(C(=O)c4ccco4)CC3)cc21 | 1 | 15 | i | 41* | 6 | 4
O=C(CCc1nnc(CCCCc2ccccc2)o1)NCCCc1cccnc1 | -3 | -3 | i | 3 | 5 | -5
COc1ccc(C(c2nnnn2C2CCCCC2)N2CCN(C)CC2)c(OC)c1 (stereo unspecified) | 2 | -5 | i | 2 | 18* | -2
Cc1cc(C)n(C(=O)CNc2ccccc2Cl)n1 | 0 | 7 | i | 20 | -2 | 2
CCOC(=O)c1cnn(-c2nc(SC)nc3sc4c(c23)CCCC4)c1N | 2 | -3 | i | 0 | 4 | -20
CCn1c(SCC(N)=O)nnc1C(C)C | 97* | -2 | i | 8 | 3 | -1
CN(C)/C(CN1CCN(C=O)CC1)=C1\N=C(c2ccccc2)OC1=O | 9 | 4 | i | 2 | 0 | 66*
Cc1nc2c(-c3ccc(F)cc3)cnn2c(N)c1-c1ccccc1 | x | x | i | x | 19* | x
CC(C)CC(NC(=O)C1CCC(C)CC1)C(=O)NCc1ccco1 (stereo unspecified) | -1 | -6 | i | 4 | 23* | -20
COc1ccc(OC)c(C(=O)NC(CC(N)=O)c2ccc(NCc3ccccn3)c([N+](=O)[O-])c2)c1 (stereo unspecified) | x | x | i | x | 5 | x
O=C(NCc1ccccc1F)C(c1ccccc1)c1ccccc1 | x | x | i | x | 0 | x
COc1ccc(-c2cc(C(F)(F)F)nc(SCC(=O)NCc3ccco3)n2)cc1OC | -4 | -8 | i | -3 | 1 | -140
CC(=O)N1CCn2c3c(c(=O)c4cc(C)ccc42)CCC31 (stereo unspecified) | 2 | -5 | x | 13 | 24* | -5

Assay outcomes (PubChem BioAssay)
